pIC50, pKi: −log10 of the molar value.
Experiments:
[1] = molecular target: Cannabinoid receptor 1 (Rattus norvegicus, UniProt P20272); assay: Displacement of [3H]CP-55,940 from CB1 receptor in rat brain homogenates; format: tissue-based
How it was run: (§1)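 Membranes from rat brain (CB1) or from HEK293 cells overexpressing mouse CB2 were used, with [3H]CP-55,940 as radioligand. Data fitted by nonlinear regression. Ki values come from three independent experiments run in duplicate and are given as the mean of the three.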

[2] = molecular target: Cannabinoid receptor 2 (Mus musculus, UniProt P47936); assay: Displacement of [3H]CP-55,940 from mouse CB2 receptor expressed in HEK293 cells; format: cell-based; how it was run: as §1
[3] = Inhibition of rat FAAH deltaTM mutant expressed in Escherichia coli using AAMCA as substrate after 15 mins by medium throughput fluorescent assay
[4] = species: Rattus norvegicus; assay: Irreversible inhibition of rat FAAH deltaTM mutant expressed in Escherichia coli assessed as recovery of enzyme activity using AAMCA as substrate at 40 times IC50 treated for 1 hr measured after 80 mins of rapid dilution by medium throughput fluorescent assay; set-up: scale not given: the % may be the effect or the level left
[5] = Inhibition of human FAAH deltaTM mutant expressed in Escherichia coli using AAMCA as substrate after 15 mins by medium throughput fluorescent assay
[6] = molecular target: T1, Monoglyceride lipase (Homo sapiens, UniProt Q99685); assay: Inhibition of recombinant human hexahistidine-tagged MGL expressed in Escherichia coli using AHMMCE as substrate after 15 mins by medium throughput fluorescent assay
T1 sequence (Q99685 whole entry): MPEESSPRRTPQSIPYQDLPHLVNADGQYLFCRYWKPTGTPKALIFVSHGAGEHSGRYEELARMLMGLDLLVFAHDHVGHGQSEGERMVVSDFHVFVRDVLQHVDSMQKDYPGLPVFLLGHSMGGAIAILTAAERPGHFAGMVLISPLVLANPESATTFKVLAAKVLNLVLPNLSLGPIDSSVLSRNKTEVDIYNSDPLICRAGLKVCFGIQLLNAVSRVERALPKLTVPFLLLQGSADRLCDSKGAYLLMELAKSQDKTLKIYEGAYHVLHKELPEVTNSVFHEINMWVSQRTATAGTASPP

Cannabinoid receptor 2, sequence (P47936 whole entry): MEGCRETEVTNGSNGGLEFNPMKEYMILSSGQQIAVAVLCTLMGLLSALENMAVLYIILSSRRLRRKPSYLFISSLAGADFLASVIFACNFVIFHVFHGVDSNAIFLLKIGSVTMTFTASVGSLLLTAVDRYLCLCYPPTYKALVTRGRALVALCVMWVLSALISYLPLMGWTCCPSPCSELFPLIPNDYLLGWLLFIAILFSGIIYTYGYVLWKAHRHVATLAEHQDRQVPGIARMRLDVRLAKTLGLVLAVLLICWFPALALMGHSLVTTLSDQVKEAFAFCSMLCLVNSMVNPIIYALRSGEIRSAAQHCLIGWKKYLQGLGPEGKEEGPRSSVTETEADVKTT
Cannabinoid receptor 1, sequence (P20272 whole entry): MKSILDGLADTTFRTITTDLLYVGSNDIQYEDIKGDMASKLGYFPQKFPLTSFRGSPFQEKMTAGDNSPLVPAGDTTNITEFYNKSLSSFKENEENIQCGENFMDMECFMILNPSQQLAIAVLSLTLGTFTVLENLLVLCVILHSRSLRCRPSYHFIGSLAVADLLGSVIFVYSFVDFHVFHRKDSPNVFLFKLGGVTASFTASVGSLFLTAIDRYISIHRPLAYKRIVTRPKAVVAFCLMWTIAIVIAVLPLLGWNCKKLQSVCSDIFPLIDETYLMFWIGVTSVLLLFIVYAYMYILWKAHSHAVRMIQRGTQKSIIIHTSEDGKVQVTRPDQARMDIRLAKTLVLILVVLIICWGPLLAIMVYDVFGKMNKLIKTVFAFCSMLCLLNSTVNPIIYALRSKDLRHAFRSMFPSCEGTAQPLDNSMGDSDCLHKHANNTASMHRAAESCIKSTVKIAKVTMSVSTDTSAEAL

Compound | pKi [1] | pKi [2] | pIC50 [3] | also measured
O=S(=O)(F)CCCCCCCc1ccc(O)cc1 | 6.79 | 6.16 | – | –
O=S(=O)(F)CCCCCCCc1ccccc1OCc1ccccc1 | – | – | 8.37 | –
O=S(=O)(F)CCCCOc1ccc(OCc2ccccc2)cc1 | 6.98 | 6.69 | 8.92 | –
O=S(=O)(F)CCCCCCCCc1ccccc1 | – | – | 6.75 | –
O=S(=O)(F)CCCCCCCc1ccccc1O | – | – | 8.92 | –
O=S(=O)(F)CCCCCCCc1cccc(OCc2ccccc2)c1 | 6.47 | 7.00 | – | –
O=S(=O)(F)CCCCCc1ccc(O)cc1 | 6.72 | 6.24 | 8.55 | Activity [4]: 8%; pIC50 [5]: 8.29
O=S(=O)(F)CCCCCCCc1ccccc1 | – | – | 7.43 | –
O=S(=O)(F)CCCc1ccccc1 | – | – | 6.69 | –
O=S(=O)(F)CCCCCc1ccccc1 | – | – | 7.30 | –
O=S(=O)(F)CCCCc1ccccc1 | – | – | 7.05 | –
O=S(=O)(F)CCCCCc1ccc(OCc2ccccc2)cc1 | 6.93 | 6.71 | 8.82 | –
O=S(=O)(F)CCCCCCCc1cccc(O)c1 | – | – | 8.60 | –
O=S(=O)(F)CCCCCCc1ccccc1 | – | – | 7.42 | –
COS(=O)(=O)CCCCCCCc1ccc(OCc2ccccc2)cc1 | – | – | 6.57 | pIC50 [6]: < 5.30

Source: ChEMBL document CHEMBL2177096, “Sulfonyl fluoride inhibitors of fatty acid amide hydrolase” (J Med Chem, 2012)
